Source: PubChem BioAssay (several laboratories)
Vif imaging = HIV Vif inhibition; inhibition, % at 7.49 µM; hit rate 0.35% among 340,000; HEK293T cells, Vif self-association by quenched fluorescence, imaging, 24 h; in the data active = inhibition above about 50%, passing the limit was not always enough; inconclusive = no clear call, values can overlap the other calls; inactive = below about 31%
TAG inh = triacylglycerol accumulation inhibition; inhibition, % at 12.5 µM; hit rate 0.66% among 230,000; AID 651582; H9c2 cells, Nile Red lipid (TAG) fluorescence; cells loaded with 200 µM oleic acid;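 active = pattern-corrected inhibition of lipid staining of at least 50% with the nuclear-stain viability signal not falling by more than 50%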;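 note: 0% = DMSO wells and 100% = triacsin C control wells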
SMARCA2 activ = activators of SMARCA2 function. AID 652017. hit rate 1% among 370,000. activation, % at 9.1 µM. MG213 cells, MMTV-luciferase reporter, dexamethasone, overnight; in the data active = activation above about 7.8%;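 note: 0% = vehicle wells and 100% = reference activator wells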
SR-BI DiI-HDL act = activators of SR-BI mediated HDL lipid uptake; activation, % at 12.5 µM; AID 504775; hit rate 0.096% among 320,000; CHO ldlA[mSR-BI] cells, DiI-HDL uptake fluorescence, 3 h; 100 = double the neutral-control signal;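 active = mean replicate activation of at least 60% and every replicate at or above 60%; inconclusive = mean or all-replicate condition met, but not both; inactive = mean below 60% and not all replicates reaching 60%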;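 note: 0% = median plate neutral-control signal and 100% = twice that signal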
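Test system: SR-BI-overexpressing, LDLR-lacking CHO cells; Also added: labelled HDL, 10 µg/mL; Measured by: bottom-read cell fluorescence after medium removal, ex 550/em 595 nm; Timing: 3 h uptake period with compound, 37 °C; Buffer or medium: F12, 0.5% BSA, 25 mM HEPES; Doses: single compound concentration, delivered by pin transfer.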
SR-BI DiI inh = blocks mouse SR-BI lipid uptake from DiI-HDL. Q61009. ldlA[mSR-BI] CHO cells, DiI-HDL uptake fluorescence, 3 h. inhibition, % at 12.5 µM. hit rate 0.96% among 320,000. AID 488896;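 active = mean replicate inhibition of at least 70% and a set share of replicates each scoring 70 or more; inconclusive = meets just one of the two criteria; inactive = fails both criteria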;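 note: 0% = median of neutral control wells and 100% = median of positive control wells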
Target sequence (Q61009 whole entry, looked up): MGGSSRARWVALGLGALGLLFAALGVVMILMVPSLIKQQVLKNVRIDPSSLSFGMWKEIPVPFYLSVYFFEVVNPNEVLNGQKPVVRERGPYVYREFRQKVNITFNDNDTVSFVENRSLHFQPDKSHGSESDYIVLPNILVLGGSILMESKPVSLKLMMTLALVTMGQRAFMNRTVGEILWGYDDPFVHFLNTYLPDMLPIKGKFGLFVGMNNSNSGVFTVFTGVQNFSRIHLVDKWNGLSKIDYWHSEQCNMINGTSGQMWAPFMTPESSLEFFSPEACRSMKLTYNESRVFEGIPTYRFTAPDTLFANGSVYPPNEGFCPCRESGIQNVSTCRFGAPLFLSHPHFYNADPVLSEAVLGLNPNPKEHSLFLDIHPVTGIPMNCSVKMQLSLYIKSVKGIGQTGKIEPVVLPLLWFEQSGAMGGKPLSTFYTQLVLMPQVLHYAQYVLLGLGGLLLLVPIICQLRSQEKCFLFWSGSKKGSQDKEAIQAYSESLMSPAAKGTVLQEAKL
* marks the source's active call; other numbers are inactive results; ? = inconclusive; · = not tested or not shown. Shown are actives, neighbours in structure and some others; about 2.5% of the full set was active somewhere.

SMILES	Vif imaging	TAG inh	SMARCA2 activ	SR-BI DiI-HDL act	SR-BI DiI inh
O=C(N/N=C/c1cccnc1)c1cccc(Cl)c1	9.0	·	2.0	24.8	-24.8
Cc1cccc(NC(=O)c2sc3nc4c(c(-c5cccs5)c3c2N)CN(C)CC4)c1	6.5	9.8	4.9	-82.8	82.8*
Cc1nc(Nc2ccccc2)sc1-c1ccccc1	3.2	·	4.7	-22.7	22.7
COc1cc(Cl)ccc1OCc1cc(C(=O)N2CCCCCCC2)no1	-12.3	·	-1.8	-22.7	22.7
COc1ccc(C2=NS(=O)(=O)N(C)C(C(=O)N3CCC(C(N)=O)CC3)=C2)cc1	·	-5.8	-3.6	37.2	-37.2
CC(=O)NC1CCCCN(Cc2ccc(Cl)cc2)C1=O (stereo unspecified)	·	·	-6.1	·	·
O=c1cc2oc3cc(O)c(O)cc3c(-c3ccccc3[N+](=O)[O-])c-2cc1O	5.2	·	-2.5	-89.6	89.6*
O=C(Nc1ccc(OC(F)(F)F)cc1)Nc1nc2ncccn2c1-c1ccc(C(F)(F)F)cc1	·	·	-0.7	·	·
COC(=O)c1[nH]c(=O)c2ccccc2c1OCc1ccccc1	0.8	9.2	-3.4	199.8*	-199.8
CCOc1ccc2oc(C(=O)NNC(=O)c3ccccc3O)c(C)c2c1	0.4	0.8	1.1	-131.0	131.1*
COc1ccc(-c2cc3cc(OC)c(OC)cc3cn2)cc1	-1.5	22.7	6.7	-79.1	79.1*
COc1ccc(-c2ccc3c(n2)CCCN3S(=O)(=O)c2ccccc2)cc1	·	·	-9.3	·	·
Cc1ccc(C(=O)NC(=S)NNC(=O)c2ccccc2O)cc1	-21.2	·	0.3	-112.1	112.1*
CC1CCc2nc(NC(=O)c3cc(C(C)(C)C)nn3C)sc2C1 (stereo unspecified)	-3.6	24.3	0.8	·	·
COc1cc(/C=C2/C(=N)N3C=CSC3=NC2=O)ccc1OCCCOc1c(C)cccc1C	9.6	·	4.3	-80.9	80.9*
CCN(CC)C(=O)c1sc(NC(=O)c2c(OC)cccc2OC)c(C#N)c1C	-5.4	-11.1	-0.3	-84.7	93.9*
O=C1NC(=Nc2ccccc2)S/C1=C\c1cccnc1	-6.3	11.8	-5.2	-3.9	3.9
COC(=O)CSc1nc(C2CC2)cc(C(F)(F)F)c1C#N	79.0*	-19.1	-3.6	10.3	-10.3
Cc1ccc(COn2c(-c3ccc(Cl)cc3)nc3ccc([N+](=O)[O-])cc32)cc1	-19.6	5.3	8.2*	-17.6	17.6
O=[N+]([O-])c1ccc(NC2CCCC2)cc1	-2.8	·	1.4	-6.3	6.3
Cc1ccccc1CNC(=O)c1ccc(Cl)c([N+](=O)[O-])c1	-2.4	·	-2.2	-11.7	11.7
O=C(N/N=C/c1sc(N2CCOCC2)nc1-c1ccccc1)c1cccc(S(=O)(=O)N2CCCC2)c1	0.4	6.7	-0.7	-97.4	97.4*
COc1ccc(NC(=O)C(=O)c2cn(CC(=O)N3CCCC3)c3ccccc23)cc1OC	-9.0	17.4	-1.8	-79.8	79.8*
Cc1onc(-c2c(F)cccc2Cl)c1-c1ncc(-c2ccc(Cl)cc2)o1	·	·	3.7	·	·
C=CCOC(=O)C1=C[C@@H](c2ccc(Br)cc2)C[C@@H](OCCCCO)O1	51.3*	-5.7	1.7	-16.3	16.3
SMILES	Vif imaging	TAG inh	SMARCA2 activ	SR-BI DiI-HDL act	SR-BI DiI inh
O=C(NCCc1ccc(Cl)cc1)c1ccc2nc[nH]c2c1	-4.4	-3.2	1.7	4.3	-4.3
O=C(NNC(=O)c1cc(Cl)ccc1O)c1cccs1	10.5	·	4.3	-89.4	89.4*
C[N+]1=C(/C=C/Nc2ccccc2Cl)C(C)(C)c2ccccc21	-10.7	·	-4.7	-17.3	17.3
COc1ccc(OC)c(-c2cc(C(=O)Nc3cccc(Cl)c3)no2)c1	·	·	-2.3	-93.9	93.9*
COc1cccc(N2CCN(S(=O)(=O)c3ccc4c(c3)NC(=O)C(C)C(=O)N4)CC2)c1 (stereo unspecified)	-0.4	·	-2.2	2.7	-2.7
Cc1ccc(C(=O)Nc2ccc(C(=O)N/N=C/c3c[nH]c4ccccc34)cc2)cc1	3.2	14.8	2.7	-93.9	93.9*
COc1ccc(CN(C2CCCC2)S(=O)(=O)c2cc(Br)ccc2Br)c(OC)c1	·	·	-3.1	·	·
COc1cc(C2C3=C(COC3=O)Oc3cc4c(cc32)OCO4)cc(OC)c1O (stereo unspecified)	60.2*	32.0	2.0	2.6	-2.6
CC(=O)c1cccc(NC(=O)Nc2csc3c2CCCC3)c1	-6.0	-5.7	0.1	-75.2	75.2*
CC(=O)Oc1cc2c(cc1OC(C)=O)C(=O)CCCC2	57.2*	-2.3	0.4	·	·
CCCOc1cccc(C(=O)Nc2ccc(Br)cc2F)c1	-7.3	·	12.6*	19.3	-19.3
CCn1cc(C(=O)NCCc2ccccc2)c(=O)c2cc(S(=O)(=O)N3CCCC3)ccc21	-10.2	19.7	-0.6	-72.9	72.9*
Cc1ccc(Cn2cc(CN3CC(N4CCCC4)CS3(=O)=O)nn2)cc1 (stereo unspecified)	·	·	-2.4	·	·
COc1ccc(C(=O)Nc2cccc3cccnc23)cc1OC	11.2	·	0.0	-78.9	78.7*
COC(=O)C1=C(C)N(Cc2ccccc2C(F)(F)F)C(=NCc2ccc(OC)cc2)NC1CCc1ccccc1 (stereo unspecified)	·	·	-3.9	·	·
CN(Cc1ccccc1)C(=O)OCc1cn(Cc2ccc(F)cc2)nn1	·	·	2.1	·	·
COc1cc(C=O)ccc1OCc1cccc(Br)c1	5.4	·	0.4	·	·
CNc1ccc2ncc(-c3ccc(OC)c(OC)c3)n2n1	-8.0	17.2	-1.7	·	·
O=C/C(=C\Nc1ccccn1)c1nc2cc(Cl)ccc2o1	61.0*	3.3	6.9	3.7	-3.7
CCOC(=O)N1CCC(NC(=O)C2CCN(C(=O)c3cc4oc(C)cc4n3Cc3c(F)cccc3Cl)CC2)CC1	-16.0	·	-0.5	-30.8	30.8
COc1ccc2c(c1)-c1nc(NC(=O)c3cccs3)sc1CC2	8.8	-3.9	0.9	-78.6	78.6*
CC(=Nc1cccc(C)c1)c1sc2ccccc2c1O	·	·	7.9*	9.9	-9.9
C/C(=N\NC(=O)c1ccccc1O)c1c(O)cc(C)oc1=O	-2.1	·	1.1	-101.5	101.4*
CC(C)N=C(NS(=O)(=O)c1ccccc1)C(Cl)(Cl)Cl	-1.4	51.6*	-4.3	3.5	-3.5
Brc1ccc2nc(-c3ccc(CN4CCC(c5nc6ccccc6[nH]5)CC4)cc3)c(-c3ccccc3)nc2c1	·	·	3.1	·	·
CCCCN(CC)CCNC(=O)c1cc2c(=O)[nH]c3ccccc3c2s1	5.2	·	0.0	-87.8	87.8*
CCN1C(=O)/C(=C2\SC(N3CCOCC3)=NC2=O)c2ccccc21	-8.2	·	0.7	2.7	-2.7
